According to ChEMBL document CHEMBL2146365, “Design and synthesis of EGFR dimerization inhibitors and evaluation of their potential in the treatment of psoriasis” (Bioorg Med Chem, 2012):
The source made the active and inactive calls. The calls are words filed in the database; no cut-off is given here.

Columns and labels:
[1] = target: Epidermal growth factor receptor (Homo sapiens) (UniProt P00533); experiment: Inhibition of EGFR-mediated p38 phosphorylation in HPV-16 transformed human CCD-1106 cells at 116.8 uM after 30 mins by densitometric analysis; type: cell-based
Epidermal growth factor receptor (Homo sapiens), sequence (P00533 whole entry): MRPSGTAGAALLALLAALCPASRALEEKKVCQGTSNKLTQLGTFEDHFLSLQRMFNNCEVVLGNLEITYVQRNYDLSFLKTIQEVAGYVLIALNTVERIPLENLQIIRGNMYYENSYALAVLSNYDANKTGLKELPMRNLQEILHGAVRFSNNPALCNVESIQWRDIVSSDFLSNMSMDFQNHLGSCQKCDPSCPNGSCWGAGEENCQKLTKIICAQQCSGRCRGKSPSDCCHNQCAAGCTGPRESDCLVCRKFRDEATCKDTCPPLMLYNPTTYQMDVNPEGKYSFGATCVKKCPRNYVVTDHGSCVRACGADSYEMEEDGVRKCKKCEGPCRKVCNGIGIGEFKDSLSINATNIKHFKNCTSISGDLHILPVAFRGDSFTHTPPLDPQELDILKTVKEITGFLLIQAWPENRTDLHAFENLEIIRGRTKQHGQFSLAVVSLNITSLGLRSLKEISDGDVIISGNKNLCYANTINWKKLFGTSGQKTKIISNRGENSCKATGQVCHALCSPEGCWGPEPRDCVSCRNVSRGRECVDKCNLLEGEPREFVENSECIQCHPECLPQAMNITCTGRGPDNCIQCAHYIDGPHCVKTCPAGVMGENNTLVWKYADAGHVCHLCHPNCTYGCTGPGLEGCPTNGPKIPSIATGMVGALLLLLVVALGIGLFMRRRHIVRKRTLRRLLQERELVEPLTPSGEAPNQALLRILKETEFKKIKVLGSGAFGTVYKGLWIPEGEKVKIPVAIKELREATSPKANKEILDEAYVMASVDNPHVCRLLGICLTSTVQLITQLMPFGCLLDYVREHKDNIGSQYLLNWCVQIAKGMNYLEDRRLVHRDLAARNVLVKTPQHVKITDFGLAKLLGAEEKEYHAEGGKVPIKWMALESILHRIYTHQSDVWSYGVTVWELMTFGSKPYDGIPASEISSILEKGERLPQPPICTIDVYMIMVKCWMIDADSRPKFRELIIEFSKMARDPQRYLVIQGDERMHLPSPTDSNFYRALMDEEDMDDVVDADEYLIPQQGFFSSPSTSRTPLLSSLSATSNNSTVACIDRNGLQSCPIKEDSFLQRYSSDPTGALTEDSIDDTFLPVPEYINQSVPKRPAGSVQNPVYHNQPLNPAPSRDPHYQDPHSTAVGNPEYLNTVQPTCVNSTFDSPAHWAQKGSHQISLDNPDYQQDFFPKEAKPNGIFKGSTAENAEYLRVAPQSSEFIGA
Summary of the method: (§1)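 CCD-1106 cells were treated with compound for 30 min at 37 °C, then stimulated with EGF. Lysates were separated by SDS-PAGE, blotted to nitrocellulose and blocked in 3% BSA/NaTT. Blots were probed with p-ERK (E-4) or p-p38 (D-8) antibodies, detected by ECL and quantified by densitometry.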

HaCaT [2] = experiment: Cytotoxicity against human HaCaT cells assessed as cell viability after 6 hrs by MTT assay; type: functional; details: read-out: LD50 (the source's name)
Summary of the method: (§2)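 Cells were plated at 10,000/well, attached overnight, and exposed 6 or 24 h to eight drug concentrations with six in-plate replicates (DMSO <1%). MTT (0.5 mg/ml in PBS) was added for 2 h at 37 °C, then dissolved in 90% isopropanol/10% DMSO, and A590 was read. Values were corrected against untreated controls. LD₅₀ is reported as mean ± S.E.M., n = 3.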

[3] = Growth inhibition of HPV-16 transformed human CCD-1106 cells after 72 hrs by neutral red uptake assay; type: functional; details: CCD-1106, 72 h
Summary of the method: (§3)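 Neutral red uptake assay over 72 h. Cells were seeded at 10,000 cells/well and attached overnight, then exposed to eight concentrations with six replicates (DMSO <1%). CCD-1106 were grown in keratinocyte SFM with supplements. HaCaT were grown in DMEM with 10% FBS and 2 mM L-glutamine. NHEK (pooled adult) were grown in keratinocyte growth medium with supplement. Values are means, n = 6, against the untreated control.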

HaCaT [4] = experiment: Induction of apoptosis in human HaCaT cells assessed as early phase apoptotic cells at 223.2 uM after 9 hrs by AnnexinV-FITC/propidium iodide based FACS flow cytometry; type: functional
Summary of the method: (§4)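 HaCaT cells at 10^6 cells/ml were attached overnight and exposed to vehicle, 111.6, 223.2 or 446 µM for 9 h. Cells were then trypsinized, washed in ice-cold PBS and stained with Annexin V-FITC/PI. FACScan analysis used FL1/FL2, 10,000 events per sample, scatter gating, and quadrants set with single-stain controls. Runs were in triplicate and results are means of two experiments.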

HaCaT [5] = experiment: Induction of apoptosis in human HaCaT cells assessed as activation of caspase 3/7 after 12 hrs; type: functional, cell-based
Summary of the method: (§5)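 HaCaT cells were seeded at 10,000 cells/0.2 ml/well, attached overnight and exposed to compound (56–446 µM) for 12 h. Caspase-3/7 activity was measured with the Apo-ONE homogeneous kit, fluorescence 499/521 nm, in triplicate, with medium-only background wells. MTT viability was run in parallel. Results are means of two experiments, t-test against control.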

[6] = Cytotoxicity against HPV-16 transformed human CCD-1106 cells assessed as cell viability after 6 hrs by MTT assay; type: functional; details: CCD-1106, 6 h, read-out: LD50 (the source's name); summary of the method: as §2
HaCaT [7] = experiment: Induction of necrosis in human HaCaT cells after 12 hrs by electron microscopy; type: functional, cell-based
[8] = target: Epidermal growth factor receptor (Homo sapiens) (UniProt P00533); experiment: Inhibition of phosphorylated EGFR dimerization in HPV-16 transformed human CCD-1106 cells at 126.7 uM after 30 mins by densitometric analysis; type: cell-based
Summary of the method: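 CCD-1106 cells were exposed to compounds for 30 min at 37 °C, then stimulated with EGF 50 ng/mL for 10 min. They were cross-linked with 2 mM BS3 for 30 min at room temperature and quenched with Tris (pH 7.5). Lysates were run on SDS-PAGE and immunoblotted for phospho-EGFR (Tyr1173) and total EGFR. The ~340 kDa dimer band was quantified by densitometry against the no-inhibitor control.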

HaCaT [9] = experiment: Induction of apoptosis in human HaCaT cells assessed as viable cells at 446 uM after 9 hrs by AnnexinV-FITC/propidium iodide based FACS flow cytometry; type: functional; details: read-out: Activity; summary of the method: as §4
HaCaT [10] = experiment: Induction of apoptosis in human HaCaT cells assessed as viable cells at 223.2 uM after 9 hrs by AnnexinV-FITC/propidium iodide based FACS flow cytometry; type: functional; details: read-out: Activity; summary of the method: as §4
HaCaT [11] = experiment: Induction of apoptosis in human HaCaT cells assessed as viable cells at 446 uM after 12 hrs by MTT assay
HaCaT [12] = experiment: Induction of apoptosis in human HaCaT cells assessed as activation of caspase 3/7 at 56 to 446 uM after 12 hrs; type: functional, cell-based; summary of the method: as §5
U-937 = experiment: Growth inhibition of human U937 cells after 72 hrs by Cell Titer 96 aqueous one solution assay; type: functional
Summary of the method: (§6)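 Cells were grown in RPMI with 10% FBS, 2 mM L-glutamine and penicillin/streptomycin. They were seeded at 10,000 cells/well in round-bottom plates and exposed to compounds for 72 h (eight concentrations, six replicates). Cell Titer 96 AQueous One reagent was then added for 3 h at 37 °C and absorbance was read at 492 nm. Values are means, n = 6.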

[13] = Cytotoxicity against HPV-16 transformed human CCD-1106 cells assessed as cell viability after 24 hrs by MTT assay; type: functional; details: CCD-1106, 24 h, read-out: LD50 (the source's name); summary of the method: as §2
HaCaT [14] = experiment: Induction of apoptosis in human HaCaT cells after 12 hrs by electron microscopy; type: functional, cell-based
HaCaT [15] = experiment: Induction of apoptosis in human HaCaT cells assessed as activation of caspase 3/7 at 55.8 uM after 12 hrs; type: functional, cell-based; summary of the method: as §5
[16] = Cytotoxicity against HPV-16 transformed human CCD-1106 cells assessed as LDH release after 24 hrs by CYTOX-96 assay; type: functional; details: CCD-1106, 24 h, read-out: LD50 (the source's name)
Summary of the method: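 LDH release was read with the CytoTox 96 kit following the kit protocol after 6 or 24 h drug exposure. Cells were seeded at 10,000/well and attached overnight. Eight concentrations were run with six in-plate replicates; DMSO was <1% in all wells, with medium-only blanks. LD₅₀ is reported as mean ± S.E.M., n = 6. CCD-1106 were grown in supplemented keratinocyte SFM; HaCaT in DMEM/10% FBS.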

HaCaT [17] = experiment: Induction of apoptosis in human HaCaT cells assessed as late phase apoptotic/necrotic cells at 223.2 uM after 9 hrs by AnnexinV-FITC/propidium iodide based FACS flow cytometry; type: functional; summary of the method: as §4
HaCaT [18] = experiment: Cytotoxicity against human HaCaT cells assessed as cell viability after 24 hrs by MTT assay; type: functional; details: read-out: LD50 (the source's name); summary of the method: as §2
HaCaT [19] = experiment: Induction of apoptosis in human HaCaT cells assessed as viable cells at 111.6 uM after 9 hrs by AnnexinV-FITC/propidium iodide based FACS flow cytometry; type: functional; details: read-out: Activity; summary of the method: as §4
HaCaT [20] = experiment: Induction of apoptosis in human HaCaT cells assessed as late phase apoptotic/necrotic cells at 446 uM after 9 hrs by AnnexinV-FITC/propidium iodide based FACS flow cytometry; type: functional; summary of the method: as §4
[21] = Growth inhibition of human NHEK cells after 72 hrs by neutral red uptake assay; type: functional; summary of the method: as §3
[22] = target: Epidermal growth factor receptor (Homo sapiens) (UniProt P00533); experiment: Inhibition of EGFR-mediated ERK2 phosphorylation in HPV-16 transformed human CCD-1106 cells at 116.8 uM after 30 mins by densitometric analysis; type: cell-based; summary of the method: as §1
THP-1 = experiment: Growth inhibition of human THP1 cells after 72 hrs by Cell Titer 96 aqueous one solution assay; type: functional; summary of the method: as §6

CCOc1cc(/C=N\Nc2nc3c(c(=O)n(C)c(=O)n3C)n2Cc2ccccc2)ccc1O
inhibition [1]: 11%
CC50 (HaCaT [2]): 440 µM
GI50 [3]: 9 µM
Activity (HaCaT [4]): 17%
Activity (HaCaT [5]): Dose-dependent effect
CC50 [6]: 234 µM
Activity (HaCaT [7]): inactive
inhibition [8]: 37%
viability at 446 µM (HaCaT [9]): 61%
viability at 223.2 µM (HaCaT [10]): 73%
viability at 446 µM (HaCaT [11]): 62%
Activity (HaCaT [12]): Active
growth inhibition (GI) (U-937): Dose-dependent effect
GI50 (U-937; U-937, 72 h): 46 µM
CC50 [13]: 112 µM
Activity (HaCaT [14]): Active
Activity (HaCaT [15]): Active
CC50 [16]: > 446 µM
Activity (HaCaT [17]): 10%
CC50 (HaCaT [18]): 446 µM
viability at 111.6 µM (HaCaT [19]): 82%
Activity (HaCaT [20]): 15%
GI50 [21]: 54 µM
inhibition [22]: 33%
growth inhibition (GI) (THP-1): Dose-dependent effect
GI50 (THP-1; THP-1, 72 h): 36 µM
